GASC-1 inh – human JMJD2C demethylase inhibition. inhibition, % at 2.35 µM. Q9H3R0. GST-JMJD2C(1-420) H3K9me3 demethylation, DELFIA europium. actives 0.069% (n = 330,000);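 active = more than half of a compound's replicate wells show inhibition beyond 50%, single wells judged on their own value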;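 also: signal counts dimethyl H3K9 product captured on neutravidin plate; 0% = median of DMSO wells and 100% = 0.3 times that DMSO median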
GRIN3A LBD mod – NR3A (human) ligand-binding domain modulation; NR3A LBD differential scanning fluorimetry, Tm shift; 0% = protein alone, 100% = glycine-bound protein; Tm shift relative to glycine control, % at 25 µM; actives 2.5% (n = 340,000);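 active = melting temperature shift of at least 10% of the positive control shift, at one fixed dose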
Rtt109 HAT inh – inhibitors of Candida albicans Rtt109/Vps75 histone acetyltransferase | Q5AAJ8 | purified Rtt109/Vps75, ThioGlo CoA-SH fluorescence, 4 h | inhibition, % at 34.9 µM | actives 0.16% (n = 330,000);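 active = inhibition of at least 50% in every replicate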
Target sequence (Q5AAJ8 whole entry, looked up): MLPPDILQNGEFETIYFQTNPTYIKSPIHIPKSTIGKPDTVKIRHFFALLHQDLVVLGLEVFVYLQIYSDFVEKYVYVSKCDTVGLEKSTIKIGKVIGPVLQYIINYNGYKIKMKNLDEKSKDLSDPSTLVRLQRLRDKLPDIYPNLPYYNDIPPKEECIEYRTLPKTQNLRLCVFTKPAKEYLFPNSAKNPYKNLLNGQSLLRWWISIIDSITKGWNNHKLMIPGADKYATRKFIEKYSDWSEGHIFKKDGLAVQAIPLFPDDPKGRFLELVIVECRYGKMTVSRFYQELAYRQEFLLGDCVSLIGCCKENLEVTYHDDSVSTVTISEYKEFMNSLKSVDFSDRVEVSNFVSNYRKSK
T cell HTS – T cell immune modulation candidate; 2C CD8+ T cell-vesicle binding, flow cytometry; hits give low values; response (vesicle binding), % at 7 µM; actives 0.068% (n = 330,000);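 active = response, share of CD8 T cells binding vesicles, and their 90th percentile fluorescence all below set limits, cut at about 80% in these data, passing the limit was not always enough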;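 also: values below 100% mean blocked vesicle binding to the CD8+ T cells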
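Read-out – percent CD8+ FL2 mean versus row control · System – murine 2C transgenic CD8+ T lymphocytes · Times – 1.5 h cell–vesicle binding at 37 °C, then 20 min icy labelling · Control set – naked vesicles low, QL9 vesicles with vehicle high · Detection – cytometric PE anti-B7-1 and Alexa647 anti-CD8 signals after 1% paraformaldehyde fixation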
* = called active by the depositor. In the library only some 2.8% were active in any assay of this set; here they are far more common.

Results for O=C(NNC(=O)c1ccncc1)Nc1ccc(N=Nc2ccccc2)cc1 ?
GRIN3A LBD mod: 21*; Rtt109 HAT inh: -4

How did Cn1c(N)c(C(=O)COC(=O)/C=C/c2ccccc2)c(=O)n(C)c1=O do in these assays?
GRIN3A LBD mod: 0; Rtt109 HAT inh: 1; T cell HTS: 419

Results for COc1cccc(CNC(=O)c2ccccc2NC(=O)C2=C(C)OCCS2)c1OC ?
GASC-1 inh: -4; GRIN3A LBD mod: 112*; Rtt109 HAT inh: 1; T cell HTS: 299

What do the screens show for `COc1ccc(C(=O)Nc2ccc(Nc3ccccc3)cc2)cc1[N+](=O)[O-]`?
GASC-1 inh: 6; GRIN3A LBD mod: 28*; Rtt109 HAT inh: -1; T cell HTS: 159

What do the screens show for `CCN(CC)Cc1c(C(=O)N/N=C/c2ccc(C)o2)nnn1-c1nonc1N`?
GASC-1 inh: -8; GRIN3A LBD mod: 1; Rtt109 HAT inh: 14; T cell HTS: 354

What do the screens show for `Cc1c(N=Nc2c(-c3ccc([N+](=O)[O-])cc3)[nH]n(C(N)=S)c2=O)cccc1[N+](=O)[O-]`?
GRIN3A LBD mod: 25*; Rtt109 HAT inh: 16

How did O=C1NC(=O)C(Cc2ccc(Cl)cc2)(c2ccccc2)N1 (stereo unspecified) do in these assays?
GRIN3A LBD mod: 1; Rtt109 HAT inh: 0

What do the screens show for `CC1(C)Oc2ccc3ccc(=O)oc3c2/C(=C/Nc2ccccn2)C1=O`?
GASC-1 inh: 7; GRIN3A LBD mod: 15*; Rtt109 HAT inh: 13; T cell HTS: 253

What do the screens show for `CCOC(=O)C1=C(C)NC(C)=C(C(=O)OCC)C1C(=O)OCC(=O)NCCc1ccccc1`?
GASC-1 inh: 15; GRIN3A LBD mod: 0; Rtt109 HAT inh: 0; T cell HTS: 579

What do the screens show for `OCC1OC(n2ccc3c(SCc4ccccc4)ncnc32)C(O)C1O` (stereo unspecified)?
GRIN3A LBD mod: 1; Rtt109 HAT inh: -4

Results for Nc1nnc(SC2CC(=O)N(c3ccccc3)C2=O)s1 (stereo unspecified) ?
GASC-1 inh: 57*; GRIN3A LBD mod: 1; Rtt109 HAT inh: inconclusive; T cell HTS: 120

How did Cc1cc(SCC(=O)N/N=C/c2ccc(O)cc2O)c(C)cc1Br do in these assays?
GASC-1 inh: -12; GRIN3A LBD mod: 18*; Rtt109 HAT inh: -4; T cell HTS: 133

Results for Cc1cc(C(=O)N/N=C/c2c(CO)cnc(C)c2O)c2ccccc2n1 ?
GASC-1 inh: -30; GRIN3A LBD mod: 1; Rtt109 HAT inh: 9; T cell HTS: 465

How did O=C(/C=C/c1ccc2c(c1)OCO2)NCCSCc1cccc(Cl)c1 do in these assays?
GASC-1 inh: 4; GRIN3A LBD mod: 26*; Rtt109 HAT inh: 7; T cell HTS: 235

Results for CCOc1ccccc1C(=O)Nc1cc(OC)ccc1OC ?
GASC-1 inh: 17; GRIN3A LBD mod: 2; Rtt109 HAT inh: 13; T cell HTS: 439

What do the screens show for `O=C(Nc1cc(Oc2ccc(Cl)cc2)cc([N+](=O)[O-])c1)c1ccco1`?
GASC-1 inh: 6; GRIN3A LBD mod: 22*; Rtt109 HAT inh: -8; T cell HTS: 484

How did COc1cc(C(=O)NCC(c2ccccc2)N(C)C)ccc1OCc1c(C)noc1C (stereo unspecified) do in these assays?
GASC-1 inh: -6; GRIN3A LBD mod: -3; Rtt109 HAT inh: 3; T cell HTS: 537

What do the screens show for `Cc1ccc([C@@H]2[C@@H]3C(=O)N(C)C(=O)[C@@H]3[C@]3(Cc4ccccc4)C(=O)N(CCO)CC(=O)N23)o1`?
GASC-1 inh: 1; GRIN3A LBD mod: 2; Rtt109 HAT inh: 7; T cell HTS: 196

Results for O=C(NCc1cccs1)c1cc(S(=O)(=O)N2CCOCC2)ccc1N1CCCC1 ?
GASC-1 inh: 1; GRIN3A LBD mod: 0; Rtt109 HAT inh: -1; T cell HTS: 591

How did N=C1/C(=C\c2ccc(-c3cc(Cl)cc(Cl)c3)o2)C(=O)N=C2SC=C(c3ccccc3)N12 do in these assays?
GASC-1 inh: -9; GRIN3A LBD mod: 24*; Rtt109 HAT inh: -4; T cell HTS: 161

Results for CC1(C(=O)OCC(=O)Nc2ccc(C(N)=O)cc2)CC1(Cl)Cl (stereo unspecified) ?
GASC-1 inh: -1; GRIN3A LBD mod: 0; Rtt109 HAT inh: 5; T cell HTS: 234

How did Cc1ccccc1OCC(=O)NC(C)c1ccccc1 (stereo unspecified) do in these assays?
GASC-1 inh: -3; GRIN3A LBD mod: 0; Rtt109 HAT inh: 12; T cell HTS: 163

Results for Cc1ccccc1/C=N/n1c(-c2ccccn2)n[nH]c1=S ?
GASC-1 inh: 9; GRIN3A LBD mod: 11*; Rtt109 HAT inh: 0; T cell HTS: 825

What do the screens show for `Cc1ccc(CNC(=O)C2CCC(=O)N(CCc3ccc(Cl)cc3)C2)cc1` (stereo unspecified)?
GASC-1 inh: -21; GRIN3A LBD mod: 2; Rtt109 HAT inh: -2; T cell HTS: 738

Results for O=C(COC(=O)CCCOc1ccc(Cl)cc1Cl)NCc1ccc(F)cc1 ?
GASC-1 inh: 4; GRIN3A LBD mod: -10; Rtt109 HAT inh: 12; T cell HTS: 262

How did Cc1nn(C)c(C)c1C1C(C#N)=C(N)OC2=C1C(=O)CCC2 (stereo unspecified) do in these assays?
GASC-1 inh: 0; GRIN3A LBD mod: 12*; Rtt109 HAT inh: -1; T cell HTS: 383

Results for Cc1ccc(C)c(N2CCN(C(=O)CCc3nc(-c4cccc(Cl)c4)no3)CC2)c1 ?
GRIN3A LBD mod: 17*; Rtt109 HAT inh: -1

How did Cc1cc(C(=O)N/N=C/C(Cl)=C/c2ccccc2)c(C)o1 do in these assays?
GASC-1 inh: 28; GRIN3A LBD mod: -3; Rtt109 HAT inh: 5; T cell HTS: 301

How did Oc1cccc(/C=N/Nc2cccc3cccnc23)c1 do in these assays?
GASC-1 inh: -42; GRIN3A LBD mod: 32*; Rtt109 HAT inh: 4

Results for COc1cc(C(=O)c2nccc3cc(OC)c(OC)cc23)c([N+](=O)[O-])cc1OC ?
GASC-1 inh: -15; GRIN3A LBD mod: 6; Rtt109 HAT inh: 8; T cell HTS: 265

How did Cc1cc(C(=O)N2CCN(S(=O)(=O)c3ccc(C)c(C)c3)CC2)no1 do in these assays?
GRIN3A LBD mod: 53*; Rtt109 HAT inh: 5

What do the screens show for `COc1ccc(NC(=O)c2cc3ccccc3o2)cc1`?
GASC-1 inh: 3; GRIN3A LBD mod: 2; Rtt109 HAT inh: -8; T cell HTS: 404

Results for O=c1c2ccccc2sn1-c1ccccc1 ?
GASC-1 inh: -6; GRIN3A LBD mod: 3; Rtt109 HAT inh: 17; T cell HTS: 187

What do the screens show for `CCOC(=O)C(C)N1C(=O)S/C(=C/c2ccc3c(c2)n(C)c(=O)n3C)C1=O` (stereo unspecified)?
GASC-1 inh: 1; GRIN3A LBD mod: 0; Rtt109 HAT inh: 54*; T cell HTS: 940

Assay outcomes from PubChem BioAssay.
